From ChEMBL document CHEMBL2086298, “Synthesis and biological evaluation of fatty acyl ester derivatives of (-)-2',3'-dideoxy-3'-thiacytidine” (J Med Chem, 2012)

What was measured:
[1] = tested on: Human immunodeficiency virus 1; test: Antiviral activity against HIV1 3B assessed as inhibition of infection in HeLa P4/R5 cells expressing CD4 receptor and beta-gal incubated for 2 hrs followed by compound-wash out measured after 46 hrs by single round infection MAGI assay; format: functional, organism-based; settings: Human immunodeficiency virus 1, 3B
How it was run: (§1)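 P4R5 MAGI cells (CD4 and coreceptor expressing) were seeded at 1.2 × 10⁴ cells/well about 18 h before infection. They were exposed for 2 h at 37 °C to cell-free HIV-1 with or without compound, then washed and cultured 46 h more. Infection was read by β-galactosidase reporter chemiluminescence as a percentage of untreated infection. EC₅₀ came from regression, with triplicate wells per concentration.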

[2] = tested on: Human immunodeficiency virus 1; test: Antiviral activity against HIV1 BaL assessed as inhibition of infection in HeLa P4/R5 cells expressing CD4 receptor and beta-gal incubated for 2 hrs followed by compound-wash out measured after 46 hrs by single round infection MAGI assay; format: functional, organism-based; settings: Human immunodeficiency virus 1, BaL; how it was run: as §1
HeLa = test: Cytotoxicity against human HeLa P4/R5 cells incubated for 2 hrs followed by compound-wash out measured after 46 hrs by MTT assay
[3] = tested on: Human immunodeficiency virus; test: Antiviral activity against HIV infected in human CEM-SS cells; format: functional, organism-based; settings: Human immunodeficiency virus 1, CEM-SS
[4] = tested on: Human immunodeficiency virus 1; test: Ratio of lamivudine EC50 to compound EC50 for HIV1 by cell-based assay; format: functional
[5] = tested on: Human immunodeficiency virus 1; test: Antiviral activity against HIV1 by cell-based assay; format: functional, organism-based
[6] = Cytotoxicity against PHA-stimulated human PBMC incubated for 6 hrs followed by compound-wash out measured after 6 days; format: cell-based
How it was run: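 PHA-P-stimulated PBMCs pooled from at least two normal donors were exposed to compound dilutions for 6 h. Cells were then washed by medium replacement and centrifugation (~200g, 10 min) and cultured 6 days or until peak RT activity. Cytotoxicity was monitored by MTS on the same plates used for antiviral testing, alongside drug-plus-medium control wells without cells.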

[7] = tested on: Human immunodeficiency virus 1; test: Antiviral activity against HIV1 94US3393IN clade B clinical isolate infected in PHA-stimulated human PBMC assessed as inhibition of viral replication incubated for 6 hrs followed by compound-wash out measured after 6 days by liquid scintillation counting; format: functional, organism-based; settings: Human immunodeficiency virus 1, 94US3393IN clade B
[8] = tested on: Human immunodeficiency virus 1; test: Antiviral activity against NNTRI-resistant HIV1 A-17 clade B clinical isolate infected in PHA-stimulated human PBMC assessed as inhibition of viral replication incubated for 6 hrs followed by compound-wash out measured after 6 days by liquid scintillation counting; format: functional, organism-based; settings: Human immunodeficiency virus 1, A-17 clade B
CCRF-CEM [9] = test: Drug metabolism in human CCRF-CEM cells assessed as compound hydrolysis at 50 uM after 1 hr by HPLC analysis; format: ADME, cell-based
How it was run: (§2)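 CCRF-CEM cells were grown in serum-free RPMI to ~70–80% confluency (1 × 10⁶ cells/mL), then given medium containing 50 μM compound at 37 °C for 1–72 h. Pellets were washed in ice-cold PBS and extracted with methanol/chloroform/isopropanol (4:3:1), then filtered. Parent ester and products were tracked by analytical HPLC at 265 nm using a water/acetonitrile (0.1% TFA) gradient.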

CCRF-CEM [10] = test: Cellular uptake in human CCRF-CEM cells at 50 uM after 1 hr by HPLC analysis; format: ADME, cell-based; how it was run: as §2
CCRF-CEM [11] = test: Drug metabolism in human CCRF-CEM cells assessed as compound hydrolysis at 50 uM after 1 hr by HPLC analysis
[12] = tested on: Human immunodeficiency virus 1; test: Antiviral activity against NRTI-resistant HIV1 71361-1 clade B clinical isolate infected in PHA-stimulated human PBMC assessed as inhibition of viral replication incubated for 6 hrs followed by compound-wash out measured after 6 days by liquid scintillation counting; format: functional, organism-based; settings: Human immunodeficiency virus 1, 71361-1 clade B
[13] = tested on: Human immunodeficiency virus 1; test: Antiviral activity against multidrug-resistant HIV1 4755-5 clade B clinical isolate infected in PHA-stimulated human PBMC assessed as inhibition of viral replication incubated for 6 hrs followed by compound-wash out measured after 6 days by liquid scintillation counting; format: functional, organism-based; settings: Human immunodeficiency virus 1, 4755-5 clade B
[14] = tested on: Human immunodeficiency virus 1; test: Antiviral activity against HIV1 98USMSC5016 clade C clinical isolate infected in PHA-stimulated human PBMC assessed as inhibition of viral replication incubated for 6 hrs followed by compound-wash out measured after 6 days by liquid scintillation counting; format: functional, organism-based; settings: Human immunodeficiency virus 1, 98USMSC5016 clade C

Row | EC50 [1] [µM] | EC50 [2] [µM] | Compound | EC50 (HeLa) [µM] | other results
1 | 5.3 | 0.4 | CCSCCCCCCCCCCCC(=O)Nc1ccn([C@@H]2CS[C@H](CO)O2)c(=O)n1 | > 212 | 
2 |  |  | CCSCCCCCCCCCCCC(=O)O |  | EC50 [3]: 9.4 µM
3 | 2.3 | 0.2 | CCSCCCCCCCCCCCC(=O)OC[C@@H]1O[C@H](n2ccc(N)nc2=O)CS1 | > 212 | 
4 | 148 | 72.6 | [N-]=[N+]=NCCCCCCCCCCCC(=O)Nc1ccn([C@@H]2CS[C@H](COC(=O)CCCCCCCCCCCN=[N+]=[N-])O2)c(=O)n1 | > 148 | 
5 | 10.9 | 0.7 | CCCCCCCCCCCCCC(=O)Nc1ccn([C@@H]2CS[C@H](CO)O2)c(=O)n1 | > 228 | Ratio EC50 [4]: 115
6 | > 154 | 135 | CCCCCCCCCCCCCC(=O)Nc1ccn([C@@H]2CS[C@H](COC(=O)CCCCCCCCCCCCC)O2)c(=O)n1 | > 154 | 
7 |  |  | Nc1ccn([C@@H]2CS[C@H](CO)O2)c(=O)n1 [LAMIVUDINE] | > 437 | EC50 [5]: 80.3 µM; CC50 [6]: > 13.1 µM
8 | 29.4 | 3.8 | [N-]=[N+]=NCCCCCCCCCCCC(=O)Nc1ccn([C@@H]2CS[C@H](CO)O2)c(=O)n1 | > 221 | 
9 | 0.9 | 0.7 | [N-]=[N+]=NCCCCCCCCCCCC(=O)OC[C@@H]1O[C@H](n2ccc(N)nc2=O)CS1 | > 221 | 

Row | Compound | EC50 [1] [µM] | EC50 [2] [µM] | EC50 (HeLa) [µM] | other results
10 | CCCCCCCCCCCCCC(=O)OC[C@@H]1O[C@H](n2ccc(N)nc2=O)CS1 | 0.5 | 0.2 | > 228 | IC50 [7]: 0.0042 µM; IC90 [7]: 0.015 µM; IC50 [8]: 0.0028 µM; IC90 [8]: 0.0311 µM; Drug metabolism (CCRF-CEM [9]): Active; CC50 [6]: > 6.83 µM; Drug uptake (CCRF-CEM [10]): Active; Drug metabolism (CCRF-CEM [11]): Active; IC50 [12]: 0.0433 µM; IC90 [12]: 0.253 µM; IC50 [13]: 5.09 µM; IC90 [13]: > 6.83 µM; IC50 [14]: 0.0019 µM; IC90 [14]: 0.0275 µM
